Sampled rows, rich in hits. Any-hit rate of the full collection: about 4.1%.
KCNK3 block – human KCNK3 channel inhibitors, primary screen, CHO cells, FluxOR thallium flux, B-score | actives 0.84% (n = 340,000) | Potassium channel subfamily K member 3 (Homo sapiens), O14649 | B-score at 10 µM | FluxOR fluorescence; active compounds read low;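 active = B-score under library mean minus 4 SD, starting fluorescence ratio at most library mean plus 5 SD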;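 note: more negative B-score means stronger inhibition of thallium flux through KCNK3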
Target sequence (O14649 whole entry, looked up): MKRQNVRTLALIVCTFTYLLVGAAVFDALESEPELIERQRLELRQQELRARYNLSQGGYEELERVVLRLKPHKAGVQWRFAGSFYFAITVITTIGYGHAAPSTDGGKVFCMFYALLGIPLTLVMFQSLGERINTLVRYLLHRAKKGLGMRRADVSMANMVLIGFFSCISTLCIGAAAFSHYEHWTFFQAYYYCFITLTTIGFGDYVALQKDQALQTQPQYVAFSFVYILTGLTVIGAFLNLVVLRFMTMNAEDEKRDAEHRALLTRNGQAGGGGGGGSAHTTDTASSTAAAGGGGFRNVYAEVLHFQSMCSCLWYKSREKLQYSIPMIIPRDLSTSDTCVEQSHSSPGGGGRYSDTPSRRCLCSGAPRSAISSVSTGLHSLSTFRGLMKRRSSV
Cl transport mod – KCC2 cotransporter modulators, thallium flux, primary screen, cell-based, HEK293 KCC2, FluoZin-2 fluorescence, MLSMR. AID 1456, 2008. actives 2.2% (n = 190,000). KCC2 cells, thallium flux FluoZin-2 fluorescence. B-score of Tl+ flux slope (higher = more flux/activation; lower = inhibition) at 10 µM;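 active = thallium flux slope and its plate-corrected score both differing from the plate sample mean at a set confidence after two filtering rounds, in either direction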;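 note: slope of fluorescence scaled to starting intensity during 10 to 20 s after thallium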
KCNQ1 pot – potentiators or activators of KCNQ1 channel, primary screen, cell-based, thallium flux, high-throughput | Potassium voltage-gated channel subfamily KQT member 1 (Homo sapiens), P51787 | CHO-K1 KCNQ1, thallium flux FluxOR fluorescence; active compounds read high | B-score at 10 µM | actives 0.35% (n = 310,000);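 active = fluorescence ratio B-score, a plate-corrected score, at least three library SD, with initial intensity B-score within 5 SD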
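Schedule – 37 °C overnight plating, 90-min dark dye load, 20-min compound pretreatment · System – stable KCNQ1 CHO-K1 line · Probe or stimulus – thallium- and potassium-containing depolarizing buffer · Measured by – kinetic FluxOR fluorescence, 10 s baseline plus 110 s post-stimulus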
hERG protect – hERG rescue from dofetilide block, primary screen, cell-based, CHO-hERG, FluxOR thallium flux, dofetilide IC70 | Voltage-gated inwardly rectifying potassium channel KCNH2 (Homo sapiens), Q12809 | dofetilide IC70 present | activation (rescue from dofetilide block), less the hit threshold, % at 10 µM | actives 0.51% (n = 310,000) | AID 1511, 2009;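 active = activation above the mean of controls blocked by dofetilide plus 5 SD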;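 note: thallium influx through hERG after potassium depolarization seen as dye fluorescence rise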
KCNQ1 inh – inhibitors of human KCNQ1 channel, primary screen, cell-based, thallium flux, high-throughput. Potassium voltage-gated channel subfamily KQT member 1 (Homo sapiens), P51787. CHO-K1 KCNQ1, FluxOR thallium flux fluorescence; active compounds read high. B-score at 10 µM. actives 1.3% (n = 310,000). AID 2642, 2010;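 active = compounds whose thallium flux B-score, printed positive for inhibition, exceeds three library SD while starting fluorescence stays within three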;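 note: channel opened by potassium depolarization with thallium stimulus after 20 min compound exposure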
KCNK9 inh – KCNK9 potassium channel inhibitors, primary screen, HEK293 cells, thallium flux. B-score at 10 µM. Potassium channel subfamily K member 9 (Homo sapiens), Q9NPC2. FluxOR thallium flux fluorescence; active compounds read low. actives 1.2% (n = 310,000);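 active = ratio B-score over 3 SD below the library mean, with starting fluorescence within 5 SD of its mean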;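 note: negative B-score means less thallium flux so channel inhibition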
KCC2 sec1 – KCC2 modulators in sodium-free buffer, confirmation, cell-based, HEK293 KCC2, thallium flux, secondary assay; shares compounds with Cl transport mod; FluoZin2 fluorescence; active compounds read high; normalised thallium flux (F/F0 slope) at 10 µM; actives 15% (n = 3,700);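 active = thallium flux slope above the same plate's solvent-only control mean plus 3 SD; inconclusive = the two replicate wells disagree; inactive = no significant difference from solvent-only control wells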
KCC2 bumet counter – thallium flux persisting under bumetanide in KCC2 cells, confirmation, counter-screen for KCC2 modulator project, cell-based, HEK293 KCC2, FluoZin2, secondary assay 3; shares compounds with Cl transport mod; actives 49% (n = 3,700); HEK293-KCC2 + bumetanide/ouabain; active compounds read high; AID 1714, 2009; normalized thallium flux at 10 µM;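 active = thallium entry rate above the same plate's blocked-transporter control wells by more than 3 SD; inconclusive = the two repeat wells disagree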;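 note: raw slope of fluorescence over initial fluorescence between 10 and 20 s after thallium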
KCC2 sec2 – KCC2 modulators without ouabain present, confirmation, cell-based, HEK293 KCC2, thallium flux, FluoZin2, secondary assay 2; thallium flux FluoZin2 fluorescence; actives lie on both sides; F/F0 rise rate, 10–20 s post-thallium; actives 23% (n = 3,700); AID 1715, 2009; normalized thallium flux at 10 µM; shares compounds with Cl transport mod;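 active = thallium flux slope more than 3 SD above or below the plate's solvent-only control mean, mostly below; inconclusive = the two repeat wells disagreed; inactive = no significant shift from solvent-only controls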;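 note: raw slope with 0.1% DMSO as baseline and bumetanide as block control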
HEK293 Tl flux – thallium flux modulation in parental HEK cells, confirmation, counter-screen for KCC2 modulator project, cell-based, counterscreen 1 | shares compounds with Cl transport mod | thallium flux rate (normalised fluorescence) at 10 µM | actives 46% (n = 3,700) | HEK293 parental cells, thallium flux FluoZin2, ouabain; baseline-ratio fluorescence slope, 10–20 s after thallium;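 active = thallium flux rate significantly above the same plate's solvent-only control wells, beyond their mean plus 3 SD; inconclusive = the two replicate wells gave conflicting results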
KCC2 ouabain – KCC2 inhibitors and activators, ouabain retest, confirmation, HEK-KCC2 cells | shares compounds with Cl transport mod | HEK293-KCC2, thallium flux FluoZin2 fluorescence; bidirectional: low = inhibitor, high = activator | raw Tl+ flux slope (below DMSO = inhibition, above = activation) at 10 µM | actives 48% (n = 3,700) | AID 1717, 2009;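 active = thallium flux slope beyond 3 SD from same-plate DMSO control mean in most replicates, usually higher, sometimes lower; inconclusive = repeat tests gave conflicting results; inactive = no significant difference from controls in most replicates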;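 note: slope of initial-normalized fluorescence between seconds 10 and 20 after thallium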
HEK293 Tl flux2 – native HEK Tl+ uptake effects, second counter-screen – HEK cells, counterscreen 2, counter-screen for KCC2 modulator project, confirmation; shares compounds with Cl transport mod; HEK293 parental, thallium flux FluoZin-2 fluorescence slope; thallium flux slope at 10 µM; actives 33% (n = 3,700);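 active = thallium flux slope above the same plate's solvent-control mean plus 3 SD in both duplicate wells; inconclusive = duplicate wells that disagreed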;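 note: run without ouabain in cells lacking the KCC2 cotransporter; slope of fluorescence scaled to its starting value between 10 and 20 s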
* marks the source's active call; other numbers are inactive results.

C[C@@H](NCCCn1ccc(NC(=O)OCc2ccccc2)nc1=O)c1cccc2ccccc12 was read as KCNK3 block inactive.
For CCOC(=O)c1c(C)nc2sc3c(c2c1-c1ccc(OC)cc1)NC(c1ccc(OC)cc1)NC3=O (stereo not given) the results were KCNK3 block inactive, Cl transport mod -0.62, KCNQ1 pot inactive, hERG protect -7, KCNQ1 inh inactive and KCNK9 inh inactive.
For COC(=O)c1ccc(CSc2nc3ccccc3c(=O)n2CC(C)C)o1 the results were KCNK3 block inactive, Cl transport mod 7.6*, KCNQ1 pot inactive, hERG protect -11, KCNQ1 inh inactive, KCNK9 inh -7.3*, KCC2 sec1 0.0074, KCC2 bumet counter 0.018*, KCC2 sec2 0.035, HEK293 Tl flux 0.017*, KCC2 ouabain inconclusive and HEK293 Tl flux2 0.017*.
Cc1cccn2c(/C=N/OCc3cccc(F)c3)c(-c3ccc(Cl)cc3)nc12 was read as KCNK3 block inactive, Cl transport mod 0.34, KCNQ1 pot inactive, hERG protect -20, KCNQ1 inh inactive and KCNK9 inh inactive.
Screening O=C(NC(=S)Nc1ccccc1C(F)(F)F)c1ccccc1F returned KCNK3 block inactive, Cl transport mod 99*, KCNQ1 pot inactive, hERG protect 0, KCNQ1 inh inactive, KCNK9 inh inactive, KCC2 sec1 0.0074, KCC2 bumet counter 0.087*, KCC2 sec2 0.052*, HEK293 Tl flux 0.055*, KCC2 ouabain 0.067* and HEK293 Tl flux2 0.052*.
`S=C(N/N=C/c1cccs1)NC1CC2CCC1C2` (stereo not given) gave KCNK3 block inactive, Cl transport mod 19*, KCNQ1 pot inactive, hERG protect -2, KCNQ1 inh inactive, KCNK9 inh inactive, KCC2 sec1 0.017*, KCC2 bumet counter 0.066*, KCC2 sec2 0.038, HEK293 Tl flux 0.027*, KCC2 ouabain inconclusive and HEK293 Tl flux2 0.016*.
CN(C(=O)c1ccccc1C(=O)OCC(=O)c1ccc(F)c(F)c1)C1CCCCC1 was read as KCNK3 block inactive.
`Cc1cc(=S)nc(-c2ccccn2)[nH]1` gave KCNK3 block inactive, Cl transport mod 81*, KCNQ1 pot inactive, hERG protect 2, KCNQ1 inh inactive, KCNK9 inh inactive, KCC2 sec1 0.037*, KCC2 bumet counter 0.048*, KCC2 sec2 0.038, HEK293 Tl flux 0.041*, KCC2 ouabain 0.043* and HEK293 Tl flux2 0.016*.
For CCCC[C@@H]1C[C@H]1[C@@H](NC(=O)c1ccco1)c1ccc(Cl)cc1 the results were KCNK3 block inactive, Cl transport mod -1.5, KCNQ1 pot inactive, hERG protect -9, KCNQ1 inh inactive and KCNK9 inh inactive.
`CCC(c1nnc(SCc2nc3ccccc3s2)n1Cc1ccccc1)N(C)C` (stereo not given) gave KCNK3 block inactive, KCNQ1 pot inactive, hERG protect -4, KCNQ1 inh inactive, KCNK9 inh inactive, KCC2 sec1 0.015, KCC2 bumet counter 0.0046, KCC2 sec2 inconclusive, HEK293 Tl flux 0.0066, KCC2 ouabain 0.014 and HEK293 Tl flux2 0.0099.
Screening O=C(NC(=S)Nc1ccccn1)c1ccccc1 returned KCNK3 block inactive, Cl transport mod 9.1*, KCNQ1 pot inactive, hERG protect -6, KCNQ1 inh inactive, KCNK9 inh inactive, KCC2 sec1 0.0097, KCC2 bumet counter 0.017*, KCC2 sec2 0.04, HEK293 Tl flux inconclusive, KCC2 ouabain 0.027* and HEK293 Tl flux2 0.012.
COc1ccc(OC)c(NC(=O)COc2ccc3c(c2)CCC3)c1 was read as KCNK3 block inactive.
For S=c1nc[nH]c2c1cnn2-c1ccccc1 the results were KCNK3 block inactive, Cl transport mod 149*, KCNQ1 pot 19*, hERG protect 1, KCNQ1 inh inactive, KCNK9 inh inactive, KCC2 sec1 0.052*, KCC2 bumet counter 0.16*, KCC2 sec2 0.067*, HEK293 Tl flux 0.093*, KCC2 ouabain 0.11* and HEK293 Tl flux2 0.051*.
Screening CCOc1ccc(NS(=O)(=O)c2ccc(C(=O)NNC(=O)c3ccccc3O)cc2)cc1 returned KCNK3 block inactive, KCNQ1 pot inactive, hERG protect -5, KCNQ1 inh inactive and KCNK9 inh inactive.
`O=C(Nc1ccc(S(=O)(=O)NCc2ccco2)cc1)c1ccc2ccccc2n1` gave KCNK3 block inactive, KCNQ1 pot inactive, hERG protect -1, KCNQ1 inh inactive, KCNK9 inh inactive, KCC2 sec1 0.0087, KCC2 bumet counter 0.0061, KCC2 sec2 0.035, HEK293 Tl flux 0.0046, KCC2 ouabain 0.02 and HEK293 Tl flux2 0.011.

Screening results deposited in PubChem BioAssay by several laboratories.
